Results reported in ChEMBL document CHEMBL4138165, “Design, synthesis and biological evaluation of new β-carboline-bisindole compounds as DNA binding, photocleavage agents and topoisomerase I inhibitors” (Eur J Med Chem, 2018).
Activity calls are given as the source filed them. The calls are words filed in the database; no cut-off is given here.

Key:
A549 = experiment: Antiproliferative activity against human A549 cells after 48 hrs by MTT assay; type: functional, cell-based; conditions: A549, 48 h
DU-145 = experiment: Antiproliferative activity against human DU145 cells after 48 hrs by MTT assay; type: functional, cell-based; conditions: DU-145, 48 h
HeLa = experiment: Antiproliferative activity against human HeLa cells after 48 hrs by MTT assay; type: functional, cell-based
MCF7 = experiment: Antiproliferative activity against human MCF7 cells after 48 hrs by MTT assay; type: functional, cell-based; conditions: MCF7, 48 h
NIH3T3 = experiment: Antiproliferative activity against mouse NIH/3T3 cells after 48 hrs by MTT assay; type: functional, cell-based; conditions: NIH3T3, 48 h
[1] = target: T1, Topoisomerase I (Bos taurus) (UniProt Q2HPH0); experiment: Inhibition of calf thymus DNA topoisomerase 1 at 20 uM using pBR322 DNA as substrate after 30 mins by agarose gel electrophoresis method
T1 sequence (whole entry): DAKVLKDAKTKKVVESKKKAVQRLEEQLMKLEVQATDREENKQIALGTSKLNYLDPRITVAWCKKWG

Calf thymus DNA = experiment: Binding affinity to calf thymus double stranded DNA at 5 uM by ostwald viscometer; type: nucleic-acid assay; conditions: Bos taurus
DNA [2] = experiment: Induction of Escherichia coli pBR322 DNA cleavage at 20 uM incubated in dark condition by agarose gel electrophoresis; type: nucleic-acid assay
Summary of the method: (§1)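 pBR322 plasmid DNA was incubated with 20 µM ligand, either in the dark or under UV-light irradiation for 1 h. Products were separated by gel electrophoresis. Irradiated DNA solution alone served as the control.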

DNA [3] = experiment: Induction of Escherichia coli pBR322 DNA cleavage at 20 uM incubated in presence of UV-light for 1 hr by agarose gel electrophoresis; type: nucleic-acid assay; summary of the method: as §1

Compound | IC50 (A549) | IC50 (DU-145) | IC50 (HeLa) | IC50 (MCF7) | IC50 (NIH3T3) | inhibition [1] | Activity (Calf thymus DNA) | Activity (DNA [2]) | Activity (DNA [3])
COc1ccc(-c2nc(C(c3c[nH]c4ccccc34)c3c[nH]c4ccc(C#N)cc34)cc3c2[nH]c2ccccc23)cc1 (stereo not drawn) | 13.7 µM | 14.8 µM | 30.9 µM | 28.9 µM | 119 µM | – | – | – | –
COc1ccc2[nH]cc(C(c3cc4c([nH]c5ccccc54)c(-c4ccc(C)cc4)n3)c3c[nH]c4ccc(OC)cc34)c2c1 | 30.1 µM | 23.1 µM | 33.8 µM | 27.4 µM | 59.3 µM | – | – | – | –
COc1ccc(-c2nc(C(c3c[nH]c4ccc(OC)cc34)c3c[nH]c4ccc(OC)cc34)cc3c2[nH]c2ccccc23)cc1 | 18.1 µM | 16.3 µM | 32.5 µM | 29.9 µM | 102 µM | – | – | – | –
CC[C@@]1(O)C(=O)OCc2c1cc1n(c2=O)Cc2cc3ccccc3nc2-1 | – | – | – | – | – | Active | – | – | –
COc1cc(-c2nc(C(c3c[nH]c4ccc(F)cc34)c3c[nH]c4ccc(F)cc34)cc3c2[nH]c2ccccc23)cc(OC)c1OC | 16.9 µM | 10.1 µM | 12.2 µM | 13.6 µM | 118 µM | – | – | – | –
Cc1ccc(-c2nc(C(c3c[nH]c4ccc([N+](=O)[O-])cc34)c3c[nH]c4ccc([N+](=O)[O-])cc34)cc3c2[nH]c2ccccc23)cc1 | 6.92 µM | 6 µM | 10.9 µM | 16.9 µM | 145 µM | – | – | – | –
CC[n+]1c(-c2ccccc2)c2cc(N)ccc2c2ccc(N)cc21 | – | – | – | – | – | – | Active | – | –
COc1ccc(-c2nc(C(c3c[nH]c4ccc(Br)cc34)c3c[nH]c4ccc(Br)cc34)cc3c2[nH]c2ccccc23)cc1 | 9.24 µM | 2.63 µM | 15 µM | 18.6 µM | 86.3 µM | – | – | – | –
Cc1ccc(-c2nc(C(c3c[nH]c4ccccc34)c3c[nH]c4ccccc34)cc3c2[nH]c2ccccc23)cc1 | 10 µM | 13.7 µM | 14.3 µM | 18.1 µM | 101 µM | – | – | – | –
COc1ccc(-c2nc(C(c3c[nH]c4ccc(F)cc34)c3c[nH]c4ccc(F)cc34)cc3c2[nH]c2ccccc23)cc1 | 27.6 µM | 8.33 µM | 35.5 µM | 30.6 µM | 94.4 µM | – | – | – | –
Cc1ccc(-c2nc(C(c3c(C)[nH]c4ccc([N+](=O)[O-])cc34)c3c(C)[nH]c4ccc([N+](=O)[O-])cc34)cc3c2[nH]c2ccccc23)cc1 | 21.1 µM | 15 µM | 28.1 µM | 22.8 µM | 52.1 µM | – | – | – | –
Cc1[nH]c2ccc([N+](=O)[O-])cc2c1C(c1cc2c([nH]c3ccccc32)c(-c2ccc(F)cc2)n1)c1c(C)[nH]c2ccc([N+](=O)[O-])cc12 | 18.6 µM | 16.9 µM | 31.5 µM | 27.7 µM | 102 µM | – | – | – | –
Cc1ccc(-c2nc(C(c3c[nH]c4ccc(C#N)cc34)c3c[nH]c4ccc(C#N)cc34)cc3c2[nH]c2ccccc23)cc1 | 11 µM | 7.32 µM | 16 µM | 17.4 µM | 60.6 µM | – | – | – | –
CCOc1ccc(-c2nc3cc(-c4nc5cc(N6CCN(C)CC6)ccc5[nH]4)ccc3[nH]2)cc1 | – | – | – | – | – | – | inactive | – | –
COc1ccc(-c2nc(C(c3c(C)[nH]c4ccc([N+](=O)[O-])cc34)c3c(C)[nH]c4ccc([N+](=O)[O-])cc34)cc3c2[nH]c2ccccc23)cc1 | 11.7 µM | 16.6 µM | 21.5 µM | 25.3 µM | 126 µM | – | – | – | –
COc1cc(-c2nc(C(c3c[nH]c4ccc(Br)cc34)c3c[nH]c4ccc(Br)cc34)cc3c2[nH]c2ccccc23)cc(OC)c1OC | 21.8 µM | 14.7 µM | 15.8 µM | 33.4 µM | 64.3 µM | – | – | – | –

Compound | IC50 (A549) | IC50 (DU-145) | IC50 (HeLa) | IC50 (MCF7) | IC50 (NIH3T3) | inhibition [1] | Activity (Calf thymus DNA) | Activity (DNA [2]) | Activity (DNA [3])
COc1cc(-c2nc(C(c3c[nH]c4ccc([N+](=O)[O-])cc34)c3c[nH]c4ccc([N+](=O)[O-])cc34)cc3c2[nH]c2ccccc23)cc(OC)c1OC | 17.1 µM | 11.9 µM | 14.2 µM | 16.3 µM | 128 µM | – | – | – | –
COc1ccc2c(c1)[nH]c1c(C)nccc12 [HARMINE] | 7.76 µM | 12 µM | 16.2 µM | 10.8 µM | – | – | – | – | –
Cc1ccc(-c2nc(C(c3c[nH]c4ccc(F)cc34)c3c[nH]c4ccc(F)cc34)cc3c2[nH]c2ccccc23)cc1 | 14.2 µM | 5.81 µM | 12.4 µM | 14.2 µM | 66.2 µM | – | – | – | –
COc1ccc2[nH]cc(C(c3cc4c([nH]c5ccccc54)c(-c4cc(OC)c(OC)c(OC)c4)n3)c3c[nH]c4ccccc34)c2c1 (stereo not drawn) | 20.4 µM | 19.5 µM | 39.8 µM | 44.2 µM | 100 µM | – | – | – | –
O=[N+]([O-])c1ccc2[nH]cc(C(c3cc4c([nH]c5ccccc54)c(-c4ccc(F)cc4)n3)c3c[nH]c4ccc([N+](=O)[O-])cc34)c2c1 | 6.32 µM | 1.92 µM | 12.8 µM | 14.4 µM | 64.2 µM | Active | – | Not Active | inactive
COc1ccc(-c2nc(C(c3c[nH]c4ccc([N+](=O)[O-])cc34)c3c[nH]c4ccc([N+](=O)[O-])cc34)cc3c2[nH]c2ccccc23)cc1 | 10.4 µM | 9.31 µM | 18 µM | 50.1 µM | 118 µM | – | – | – | –
COc1cc(-c2nc(C(c3c(C)[nH]c4ccc([N+](=O)[O-])cc34)c3c(C)[nH]c4ccc([N+](=O)[O-])cc34)cc3c2[nH]c2ccccc23)cc(OC)c1OC | 31.7 µM | 20.7 µM | 22.6 µM | 33.1 µM | 105 µM | – | – | – | –
N#Cc1ccc2[nH]cc(C(c3cc4c([nH]c5ccccc54)c(-c4ccc(F)cc4)n3)c3c[nH]c4ccccc34)c2c1 (stereo not drawn) | 15.7 µM | 2.34 µM | 17.1 µM | 26.3 µM | 58.1 µM | – | – | – | –
COc1cc(-c2nc(C(c3c[nH]c4ccccc34)c3c[nH]c4ccccc34)cc3c2[nH]c2ccccc23)cc(OC)c1OC | 22.7 µM | 12.8 µM | 21.4 µM | 34.9 µM | 92.9 µM | – | – | – | –
Fc1ccc(-c2nc(C(c3c[nH]c4ccc(Br)cc34)c3c[nH]c4ccc(Br)cc34)cc3c2[nH]c2ccccc23)cc1 | 8.3 µM | 7.74 µM | 9.5 µM | 18.3 µM | 90.1 µM | – | – | – | –
Fc1ccc(-c2nc(C(c3c[nH]c4ccc(F)cc34)c3c[nH]c4ccc(F)cc34)cc3c2[nH]c2ccccc23)cc1 | 18.5 µM | 15.8 µM | 18.1 µM | 19.8 µM | 114 µM | – | – | – | –
COc1ccc2[nH]cc(C(c3cc4c([nH]c5ccccc54)c(-c4ccc(F)cc4)n3)c3c[nH]c4ccc(OC)cc34)c2c1 | 14.6 µM | 10.6 µM | 23.7 µM | 34.6 µM | 110 µM | – | – | – | –
COc1ccc(-c2nc(C(c3c[nH]c4ccccc34)c3c[nH]c4ccccc34)cc3c2[nH]c2ccccc23)cc1 | 13.5 µM | 12.8 µM | 26.2 µM | 38.1 µM | 83.2 µM | – | – | – | –
COc1cccc2c1C(=O)c1c(O)c3c(c(O)c1C2=O)C[C@@](O)(C(=O)CO)C[C@@H]3O[C@H]1C[C@H](N)[C@H](O)[C@H](C)O1 [DOXORUBICIN] | – | 2.13 µM | 1.73 µM | 2.18 µM | – | – | – | – | –
COc1cc(-c2nc(C(c3c[nH]c4ccccc34)c3c[nH]c4ccc(C#N)cc34)cc3c2[nH]c2ccccc23)cc(OC)c1OC (stereo not drawn) | 19.3 µM | 19 µM | 9.86 µM | 11.8 µM | 57.2 µM | – | – | – | –
